From PubChem
NF-kB neuron act: compounds increasing NF-kB expression in human neuronal cells; NF-kB reporter expression; hits give high values; 190,000 tested, 1.6% active; fold change at 12.5 µM; in the data active means fold change above about 3.3
APP 5'UTR act: APP 5'UTR luciferase reporter activation; SH-SY5Y APP 5'UTR luciferase reporter, luminescence; zero percent = DMSO vehicle wells; activation, % at 2 µM; 190,000 tested, 1% active; AID 1276;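 active means activation above a set limit, based on mean plus 3 SD of controls, cut at about 140% in these data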
STAT3 inh: STAT3 signaling inhibition | U3A cells, IL-6 STAT3-luciferase reporter, luminescence; host cell line lacks STAT1 | inhibition, % at 5.5 µM | 190,000 tested, 0.89% active | AID 862;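 active means inhibition above the mean inhibition across all screened compounds plus 3 SD, cut at about 44% in these data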;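 further: 0% = DMSO only wells and 100% = 100 µM nifuroxazide control wells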
STAT1 activator: STAT1 signaling activation. activation (% of control), % at 5.5 µM. 200,000 tested, 2.6% active. AID 932. NIH 3T3 STAT1-luciferase reporter, IFN-gamma, luminescence; 100% = IFN-gamma alone, no compound;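 active means activation above the screen-wide mean activation plus 3 SD, cut at about 130% in these data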;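 further: raw ratio to IFN-gamma control signal so 100% means no change and 0% no light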
STAT3 activator: STAT3 signaling activation; AID 871; activation (% of control), % at 5.6 µM; 190,000 tested, 0.91% active; U3A cells, IL-6 STAT3-luciferase reporter, luminescence; 100% = signal with IL-6 EC80 alone;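 active means activation above the screen-wide mean of compound activation plus 3 SD, cut at about 130% in these data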;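 further: 0% = background luminescence of wells with medium and substrate only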
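Test system: STAT3-luciferase reporter U3A cells; Detection: reporter luminescence signal; Times: 1 h compound pre-exposure, 6 h IL-6 stimulation, 37 °C; Benchmarks: IL-6-only high control; Also added: IL-6 stimulus at 33 ng/mL final.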
STAT1 blocker: reduces IFN-gamma driven STAT1 reporter signal | NIH 3T3 STAT1-luciferase reporter, luminescence | inhibition, % at 5.5 µM | 200,000 tested, 0.35% active | AID 920;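 active means inhibition above a set limit, the mean inhibition across all tested compounds plus 3 SD, cut at about 34% in these data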;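 further: 0% = IFN-gamma with DMSO and 100% = IFN-gamma with 300 µM nifuroxazide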
An asterisk follows results filed as active. In the library only some 5.1% were active in any assay of this set; here they are far more common.

What do the screens show for `O=C1/C(=C/c2ccccc2)CCCc2ccccc21`?
NF-kB neuron act: 2.9; APP 5'UTR act: 71; STAT3 inh: 6; STAT1 activator: 112; STAT3 activator: 98; STAT1 blocker: -13

What do the screens show for `O=C(N/C(=C\c1cccc([N+](=O)[O-])c1)C(=O)N1CCOCC1)c1ccc([N+](=O)[O-])cc1`?
NF-kB neuron act: 0.68; APP 5'UTR act: 0; STAT3 inh: -11; STAT1 activator: 131*; STAT3 activator: 117; STAT1 blocker: -35

Results for Cc1ccc(NC(=O)c2ccccc2)cc1 ?
NF-kB neuron act: 3.5*; APP 5'UTR act: 97; STAT3 inh: 2; STAT1 activator: 135*; STAT3 activator: 100; STAT1 blocker: -40

Results for Cc1sc2nc(COC(=O)CNC(=O)c3ccc(C(C)(C)C)cc3)[nH]c(=O)c2c1C ?
NF-kB neuron act: 1.4; APP 5'UTR act: -16; STAT3 inh: -14; STAT1 activator: 102; STAT3 activator: 110; STAT1 blocker: -2

How did O=C(/C=C\Nc1ccc(Cl)cn1)c1ccc(Br)cc1 do in these assays?
NF-kB neuron act: 1.6; APP 5'UTR act: 123; STAT3 inh: 8; STAT1 activator: 134*; STAT3 activator: 99; STAT1 blocker: -39

How did C#CC(=O)N(c1ccc(OC)cc1OC)C(C(=O)NC1CCCC1)c1cccs1 (configuration not stated) do in these assays?
NF-kB neuron act: 0.18; APP 5'UTR act: -15; STAT3 inh: 84*; STAT1 activator: 18; STAT3 activator: 29; STAT1 blocker: 88*

What do the screens show for `COc1ccc(-c2csc(NC(=O)c3ccccc3NS(=O)(=O)c3ccc(F)c(F)c3)n2)cc1`?
NF-kB neuron act: 0.8; APP 5'UTR act: 6; STAT3 inh: 79*; STAT1 activator: 40; STAT3 activator: 37; STAT1 blocker: 63*

How did O=C(O)c1ccc(Nc2nc(-c3ccccc3)cs2)cc1 do in these assays?
NF-kB neuron act: 4.7*; APP 5'UTR act: 126; STAT3 inh: -2; STAT1 activator: 145*; STAT3 activator: 105; STAT1 blocker: -50

Results for COc1cc([N+](=O)[O-])ccc1NC(=O)CSc1nc2ccccc2n1-c1ccccc1 ?
NF-kB neuron act: 4.2*; APP 5'UTR act: 13; STAT3 inh: -24; STAT1 activator: 96; STAT3 activator: 118; STAT1 blocker: 4

How did Cc1cc(C)cc(OCC(=O)OCC(=O)Nc2c(C)n(C)n(-c3ccccc3)c2=O)c1 do in these assays?
NF-kB neuron act: 1; APP 5'UTR act: -16; STAT3 inh: -5; STAT1 activator: 104; STAT3 activator: 105; STAT1 blocker: -6

Results for O=C(Nc1cccc([N+](=O)[O-])c1)c1ccc2c(c1)OCCO2 ?
NF-kB neuron act: 2.4; APP 5'UTR act: 91; STAT3 inh: -8; STAT1 activator: 139*; STAT3 activator: 104; STAT1 blocker: -44

How did Cc1ccc(N=Cc2nc(-c3ccc(C)cc3)oc2O)cc1 do in these assays?
NF-kB neuron act: 1.4; APP 5'UTR act: -6; STAT3 inh: 11; STAT1 activator: 99; STAT3 activator: 96; STAT1 blocker: 2

What do the screens show for `Cc1ccnc2ccc(-c3nc4ccccc4o3)cc12`?
NF-kB neuron act: 1.9; APP 5'UTR act: 20; STAT3 inh: -58; STAT1 activator: 136*; STAT3 activator: 153*; STAT1 blocker: -40

What do the screens show for `C=CCN1C(=O)CSC1=Nc1ccc(O)cc1`?
NF-kB neuron act: 3.4*; APP 5'UTR act: 1; STAT3 inh: 0; STAT1 activator: 97; STAT3 activator: 100; STAT1 blocker: 4

How did Cc1cc(C(=O)CN2C(=O)C3CC=CCC3C2=O)c(C)n1-c1ccccc1 (configuration not stated) do in these assays?
NF-kB neuron act: 2.2; APP 5'UTR act: 184*; STAT3 inh: 18; STAT1 activator: 138*; STAT3 activator: 90; STAT1 blocker: -43

How did CC(O)c1nc2ccccc2n1CC(=O)N1CCN(c2ccccc2)CC1 (configuration not stated) do in these assays?
NF-kB neuron act: 1; APP 5'UTR act: -8; STAT3 inh: 9; STAT1 activator: 89; STAT3 activator: 98; STAT1 blocker: 11

Results for CC1CN/C(=C\C(=O)c2ccc(Cl)cc2)C(=O)N1 (configuration not stated) ?
NF-kB neuron act: 4.7*; APP 5'UTR act: 175*; STAT3 inh: 31; STAT1 activator: 125; STAT3 activator: 77; STAT1 blocker: -27

How did Cc1ccccc1-n1c(C)nnc1SCc1nc2ccccc2s1 do in these assays?
NF-kB neuron act: 1.5; APP 5'UTR act: 141*; STAT3 inh: -44; STAT1 activator: 132*; STAT3 activator: 142*; STAT1 blocker: -35

How did O=C(CCC1CCCC1)N1CCC(N2CCCCCC2)CC1 do in these assays?
NF-kB neuron act: 1.1; APP 5'UTR act: -5; STAT3 inh: 1; STAT1 activator: 95; STAT3 activator: 100; STAT1 blocker: 5

How did CC1=CC(=O)C=C(C)C1=NOc1ccccc1[N+](=O)[O-] do in these assays?
NF-kB neuron act: 3.7*; APP 5'UTR act: -26; STAT3 inh: -5; STAT1 activator: 95; STAT3 activator: 106; STAT1 blocker: 5

How did O=C1[C@H]2[C@@H](C(=O)N1c1cccc3ccccc13)C1(C(=O)c3ccccc3C1=O)N1CCC[C@@H]21 do in these assays?
NF-kB neuron act: 3.4*; APP 5'UTR act: 1; STAT3 inh: 9; STAT1 activator: 104; STAT3 activator: 95; STAT1 blocker: -4

How did O=c1cc(-c2ccccc2)[nH]c2nc3ccccc3n12 do in these assays?
NF-kB neuron act: 4.8*; APP 5'UTR act: 116; STAT3 inh: 36; STAT1 activator: 94; STAT3 activator: 73; STAT1 blocker: 6

How did O=C(Nc1ccc2c(c1)oc1ccccc12)c1ccc(Br)o1 do in these assays?
NF-kB neuron act: 1.6; APP 5'UTR act: 55; STAT3 inh: 8; STAT1 activator: 139*; STAT3 activator: 97; STAT1 blocker: -43

Results for O=C1C(Nc2ccccc2)=C(NS(=O)(=O)c2ccccc2)C(=O)c2ccccc21 ?
NF-kB neuron act: 0.86; APP 5'UTR act: -10; STAT3 inh: -35; STAT1 activator: 96; STAT3 activator: 134*; STAT1 blocker: 4

How did Cc1cccc(N2NC(=O)/C(=C/c3ccc(-c4ccc(Cl)c(C(=O)O)c4)o3)C2=O)c1 do in these assays?
NF-kB neuron act: 3.9*; APP 5'UTR act: 9; STAT3 inh: 7; STAT1 activator: 90; STAT3 activator: 95; STAT1 blocker: 10

Results for Nc1cc2nc[nH]c2cc1N ?
NF-kB neuron act: 1.6; APP 5'UTR act: 163*; STAT3 inh: -11; STAT1 activator: 123; STAT3 activator: 115; STAT1 blocker: -25

What do the screens show for `O=C(O)Cc1ccc2sc(-c3ccccc3)nc2c1`?
NF-kB neuron act: 0.99; APP 5'UTR act: 3; STAT3 inh: -3; STAT1 activator: 108; STAT3 activator: 103; STAT1 blocker: -9

What do the screens show for `Cc1ccc(-c2nnc(-c3ccccc3)o2)cc1Br`?
APP 5'UTR act: 43; STAT3 inh: 17; STAT1 activator: 125; STAT3 activator: 88; STAT1 blocker: -27

What do the screens show for `O=C1CC(N2CCN(c3nc4ccccc4s3)CC2)C(=O)N1c1cccc(F)c1` (configuration not stated)?
NF-kB neuron act: 0.8; APP 5'UTR act: -12; STAT3 inh: 5; STAT1 activator: 112; STAT3 activator: 94; STAT1 blocker: -13
